Measurements taken from ChEMBL document CHEMBL2311331, “Selective and potent adenosine A3 receptor antagonists by methoxyaryl substitution on the N-(2,6-diarylpyrimidin-4-yl)acetamide scaffold” (Eur J Med Chem, 2013).

What was measured:
Adenosine receptor A2a [1] = target: T1, Adenosine receptor A2a (Homo sapiens, UniProt P29274); assay: Displacement of [3H]4-(2-[7-Amino-2-(2-furyl) [1,2,4]triazolo[2,3-alpha] [1,3,5]triazin-5-ylamino]ethyl)phenol from human adenosine A2A receptor expressed in human HeLa cells at 1 uM; format: cell-based
T1 sequence (P29274 whole entry): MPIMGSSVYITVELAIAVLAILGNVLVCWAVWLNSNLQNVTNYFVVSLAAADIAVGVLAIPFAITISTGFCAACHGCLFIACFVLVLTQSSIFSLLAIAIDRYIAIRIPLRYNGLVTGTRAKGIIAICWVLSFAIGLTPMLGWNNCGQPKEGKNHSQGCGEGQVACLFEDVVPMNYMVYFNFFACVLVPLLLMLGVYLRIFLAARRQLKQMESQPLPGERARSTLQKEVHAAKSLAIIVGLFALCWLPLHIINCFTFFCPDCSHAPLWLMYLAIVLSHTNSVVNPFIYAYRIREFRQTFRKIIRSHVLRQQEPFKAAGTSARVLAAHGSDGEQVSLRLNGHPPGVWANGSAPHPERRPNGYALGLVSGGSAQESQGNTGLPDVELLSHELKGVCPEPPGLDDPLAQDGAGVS
Procedure, shortened: (§1)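 Specific radioligand binding measured in the presence of a single test concentration, 1 µM, at each receptor/cell system (A1 CHO with [3H]DPCPX; A2A HeLa with triazolotriazine phenol tracer; A2B HEK-293 with [3H]DPCPX; A3 HeLa with [3H]NECA). Reported as percent displacement of specific binding, n = 2.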

Adenosine receptor A3 = target: T2, Adenosine receptor A3 (Homo sapiens, UniProt P0DMS8); assay: Displacement of [3H]NECA from human adenosine A3 receptor expressed in human HeLa cells; format: cell-based
T2 sequence (P0DMS8 whole entry): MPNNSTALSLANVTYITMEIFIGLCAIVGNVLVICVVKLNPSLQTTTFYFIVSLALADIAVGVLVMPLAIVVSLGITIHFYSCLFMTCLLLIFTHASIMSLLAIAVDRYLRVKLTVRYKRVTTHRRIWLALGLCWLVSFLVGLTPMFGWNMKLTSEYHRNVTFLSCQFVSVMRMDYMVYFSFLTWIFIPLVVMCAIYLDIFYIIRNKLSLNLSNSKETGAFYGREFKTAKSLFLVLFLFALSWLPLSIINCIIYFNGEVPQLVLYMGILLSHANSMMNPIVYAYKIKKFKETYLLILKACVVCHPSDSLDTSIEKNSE

[2] = target: T3, Adenosine receptor A1 (Homo sapiens) (UniProt P30542); assay: Displacement of [3H]DPCPX from human adenosine A1 receptor expressed in CHO cells at 1 uM; format: cell-based; procedure, shortened: as §1
T3 sequence (whole entry): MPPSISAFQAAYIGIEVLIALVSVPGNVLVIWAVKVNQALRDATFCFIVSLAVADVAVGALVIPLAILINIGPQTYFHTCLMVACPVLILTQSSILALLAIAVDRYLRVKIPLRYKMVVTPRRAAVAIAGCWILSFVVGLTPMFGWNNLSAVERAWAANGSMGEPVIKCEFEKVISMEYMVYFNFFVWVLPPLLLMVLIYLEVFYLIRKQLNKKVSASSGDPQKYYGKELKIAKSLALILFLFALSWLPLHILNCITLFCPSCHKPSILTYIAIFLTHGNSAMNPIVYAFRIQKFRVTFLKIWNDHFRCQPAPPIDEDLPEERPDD

[3] = target: T4, Adenosine receptor A2b (Homo sapiens) (UniProt P29275); assay: Displacement of [3H]DPCPX from human adenosine A2B receptor expressed in HEK-293 cells at 1 uM; format: cell-based; settings: HEK293; procedure, shortened: as §1
T4 sequence (whole entry): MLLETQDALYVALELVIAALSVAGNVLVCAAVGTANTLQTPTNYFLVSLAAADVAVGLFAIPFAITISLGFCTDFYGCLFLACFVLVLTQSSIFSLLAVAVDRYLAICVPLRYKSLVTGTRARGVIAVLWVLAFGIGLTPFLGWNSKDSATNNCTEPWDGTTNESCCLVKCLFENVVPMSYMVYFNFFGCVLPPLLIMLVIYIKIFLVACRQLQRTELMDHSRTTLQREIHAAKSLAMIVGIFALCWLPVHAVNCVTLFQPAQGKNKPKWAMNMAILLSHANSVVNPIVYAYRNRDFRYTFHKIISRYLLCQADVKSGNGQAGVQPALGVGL

Adenosine receptor A1 = target: T5, Adenosine receptor A1 (Homo sapiens, UniProt P30542); assay: Displacement of [3H]DPCPX from human adenosine A1 receptor expressed in CHO cells; format: cell-based
T5 sequence (P30542 whole entry): T3 sequence (whole entry)

Adenosine receptor A2b = target: T6, Adenosine receptor A2b (Homo sapiens, UniProt P29275); assay: Displacement of [3H]DPCPX from human adenosine A2B receptor expressed in HEK-293 cells; format: cell-based, HEK293
T6 sequence (P29275 whole entry): T4 sequence (whole entry)

Adenosine receptor A2a [4] = target: T1, Adenosine receptor A2a; assay: Displacement of [3H]4-(2-[7-Amino-2-(2-furyl) [1,2,4]triazolo[2,3-alpha] [1,3,5]triazin-5-ylamino]ethyl)phenol from human adenosine A2A receptor expressed in human HeLa cells; format: cell-based
[5] = target: T7, Adenosine receptor A3 (Homo sapiens) (UniProt P0DMS8); assay: Displacement of [3H]NECA from human adenosine A3 receptor expressed in human HeLa cells at 1 uM; format: cell-based; procedure, shortened: as §1
T7 sequence (whole entry): T2 sequence (P0DMS8 whole entry)

Row | Compound | inhibition (Adenosine receptor A2a [1]) | Ki (Adenosine receptor A3) | inhibition [2] | inhibition [3] | Ki (Adenosine receptor A1) | Ki (Adenosine receptor A2b) | Ki (Adenosine receptor A2a [4]) | inhibition [5]
1 | COc1ccc(/C=C/c2cc(NC(C)=O)nc(/C=C/c3ccc(OC)cc3)n2)cc1 | 13% | 513 nM | 16% | 2% |  |  |  | 
2 | COc1cccc(-c2cc(NC(C)=O)nc(-c3cccc(OC)c3)n2)c1 |  | 2.8 nM |  |  | 22.6 nM | 67.5 nM | 49.4 nM | 
3 | COc1ccc(OC)c(-c2cc(NC(C)=O)nc(-c3cc(OC)ccc3OC)n2)c1 | 17% | 6.3 nM | 4% | 1% |  |  |  | 
4 | COc1cc(-c2cc(NC(C)=O)nc(-c3cc(OC)c(OC)c(OC)c3)n2)cc(OC)c1OC | 1% | 26.1 nM | 14% | 1% |  |  |  | 
5 | COc1cccc(OC)c1-c1cc(NC(C)=O)nc(-c2c(OC)cccc2OC)n1 | 1% |  | 4% | 3% |  |  |  | 4%
6 | CC(=O)Nc1cc(-c2ccccc2)nc(-c2ccccc2)n1 |  |  |  | 22% |  |  |  | 
7 | COc1ccc(-c2cc(NC(C)=O)nc(-c3ccc(OC)cc3)n2)cc1 | 4% |  | 2% | 2% |  |  |  | 

More lines, now with the values ahead:

Row | inhibition (Adenosine receptor A2a [1]) | Ki (Adenosine receptor A3) | inhibition [2] | inhibition [3] | Ki (Adenosine receptor A1) | Ki (Adenosine receptor A2b) | Ki (Adenosine receptor A2a [4]) | inhibition [5] | Compound
8 | 5% | 5.2 nM | 10% | 2% |  |  |  |  | COc1ccc(-c2cc(NC(C)=O)nc(-c3ccc(OC)c(OC)c3)n2)cc1OC
9 |  |  |  | 6% | 17 nM |  |  |  | CC(=O)Nc1cc(-c2ccc3c(c2)OCO3)nc(-c2ccc3c(c2)OCO3)n1
10 | 15% |  | 4% | 7% |  |  |  |  | COc1ccccc1-c1cc(NC(C)=O)nc(-c2ccccc2OC)n1
11 | 1% | 389 nM | 8% | 4% |  |  |  |  | CC(=O)Nc1cc(-c2ccc(OC(F)(F)F)cc2)nc(-c2ccc(OC(F)(F)F)cc2)n1
12 | 3% | 55 nM | 15% | 1% |  |  |  |  | COc1cc(OC)cc(-c2cc(NC(C)=O)nc(-c3cc(OC)cc(OC)c3)n2)c1
13 | 10% |  | 3% | 7% |  |  |  |  | COc1ccc(-c2cc(NC(C)=O)nc(-c3ccc(OC)cc3OC)n2)c(OC)c1
14 | 2% | 40.2 nM | 12% | 1% |  |  |  |  | CCOc1ccc(-c2cc(NC(C)=O)nc(-c3ccc(OCC)cc3)n2)cc1
15 |  | 42.4 nM | 10% |  |  | 494 nM | 375 nM |  | COc1cccc(-c2cc(NC(C)=O)nc(-c3cccc(OC)c3OC)n2)c1OC
